Experimental data as given in ChEMBL document CHEMBL1122517, “2-Phenylindoles. Relationship between structure, estrogen receptor affinity, and mammary tumor inhibiting activity in the rat” (1984).

Key:
[1] = biological target: Estrogen receptor (Bos taurus) (UniProt Q9XSB5+P49884); test: Relative binding affinity for the calf uterine estrogen receptor measured as the ratio of molar concentration of 17-beta-estradiol (E2) and inhibitor required to decrease the amount of bound [3H]E2 by 50%; assay type: protein assay
How it was run: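 Competitive binding in calf uterine cytosol with 5×10^-9 M [3H]estradiol, 18 h at 4 °C, Tris/EDTA buffer (0.01 M, pH 7.5). Unbound ligand was removed with dextran-coated charcoal (90 min, 4 °C) and supernatant radioactivity counted. Six competitor concentrations gave 10–90% bound. From semilog plots, RBA = ratio of molar concentrations of estradiol to compound giving 50% decrease in binding, ×100.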

[2] = species: Rattus norvegicus; test: Change in DMBA-induced mammary carcinoma tumor area in rats at 0.5 mg dose; -100-346; assay type: functional
How it was run: (§1)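 Female Sprague-Dawley rats got one 20 mg DMBA dose by gavage at 50 days old and were palpated twice weekly from day 30. Rats were randomized once tumor area exceeded 140 mm². Dose (per kg) was given sc in olive oil, once daily Monday to Thursday and doubled on Friday. Tumor area was taken from caliper measurements of two perpendicular axes, twice weekly. Change per animal is given as median % and range.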

[3] = species: Rattus norvegicus; test: Partial remission (%) of DMBA-induced mammary carcinoma tumors in rats at 2 mg dose; assay type: functional
How it was run: (§2)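 Female Sprague-Dawley rats, 50 days old, given a single 20 mg DMBA dose in 1 mL olive oil by gavage. Rats were palpated twice weekly from day 30, and those without tumors by day 70 were discarded. Rats were randomized once tumor area exceeded 140 mm². Drug dose was per kg in olive oil (1 mL/kg) sc, single dose Mon–Thu and double dose Fri. Tumor area (caliper, two perpendicular axes) and body weight were measured twice weekly.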

[4] = biological target: T1, Estrogen receptor (Mus musculus) (UniProt O08537+P19785); test: Uterotrophic activity in mice as uterus dry weight (mg)/body weight (g) *100 at 0.2 ug dose; assay type: functional, tissue-based
T1 sequence (O08537 whole entry, looked up): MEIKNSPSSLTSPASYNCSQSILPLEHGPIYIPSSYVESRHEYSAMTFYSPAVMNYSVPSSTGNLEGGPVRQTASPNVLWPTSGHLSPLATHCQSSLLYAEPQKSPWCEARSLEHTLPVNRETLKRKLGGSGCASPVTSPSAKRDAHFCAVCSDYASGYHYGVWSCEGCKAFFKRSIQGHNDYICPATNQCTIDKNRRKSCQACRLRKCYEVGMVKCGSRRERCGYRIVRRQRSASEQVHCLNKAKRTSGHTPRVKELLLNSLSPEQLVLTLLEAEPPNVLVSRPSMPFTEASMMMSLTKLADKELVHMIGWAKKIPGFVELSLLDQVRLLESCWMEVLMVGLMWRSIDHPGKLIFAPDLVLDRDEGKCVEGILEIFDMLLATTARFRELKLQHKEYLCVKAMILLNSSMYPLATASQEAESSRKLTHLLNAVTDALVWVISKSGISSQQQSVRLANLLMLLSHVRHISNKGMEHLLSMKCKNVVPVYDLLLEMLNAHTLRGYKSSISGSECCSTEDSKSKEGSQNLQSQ
T1 sequence (P19785 whole entry, looked up): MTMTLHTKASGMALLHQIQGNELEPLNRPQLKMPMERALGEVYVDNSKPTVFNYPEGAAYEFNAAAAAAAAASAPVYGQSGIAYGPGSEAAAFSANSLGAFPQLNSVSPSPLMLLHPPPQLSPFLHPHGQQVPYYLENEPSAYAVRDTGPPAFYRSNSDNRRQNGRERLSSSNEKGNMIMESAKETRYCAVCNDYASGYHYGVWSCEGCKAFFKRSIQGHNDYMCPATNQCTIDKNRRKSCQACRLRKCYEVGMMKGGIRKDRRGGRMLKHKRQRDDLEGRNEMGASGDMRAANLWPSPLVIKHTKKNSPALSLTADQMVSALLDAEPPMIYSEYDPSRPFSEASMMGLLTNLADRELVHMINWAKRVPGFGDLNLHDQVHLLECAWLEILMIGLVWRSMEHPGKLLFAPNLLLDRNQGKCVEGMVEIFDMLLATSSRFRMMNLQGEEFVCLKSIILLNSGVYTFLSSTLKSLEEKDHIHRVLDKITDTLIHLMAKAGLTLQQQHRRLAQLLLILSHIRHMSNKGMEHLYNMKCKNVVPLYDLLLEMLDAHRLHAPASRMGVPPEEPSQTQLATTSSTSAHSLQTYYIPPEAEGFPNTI
How it was run: (§3)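 Immature 19-day-old female NMRI mice, groups of 10. Compound dose per animal in olive oil (50 µL) sc on 3 consecutive days. Mice were killed 24 h after the last injection. Uteri were Bouin-fixed 20 h, cleaned, washed with alcoholic LiCl, and dried at 100 °C for 24 h. Effect = uterine dry weight (mg)/body weight (g) ×100; mean ± SD.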

[5] = species: Rattus norvegicus; test: Formation of new DMBA-induced mammary carcinoma tumors in rats at 2 mg dose; assay type: functional
How it was run: (§4)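 DMBA-induced tumors in Sprague-Dawley rats, entered when tumor area exceeded 140 mm². Dose per kg was given sc in olive oil, daily Monday to Thursday with a double dose Friday. Tumors were measured by calipers twice weekly. Tumor number was counted at the start of the test. Complete remission meant the tumor was no longer palpable. Partial remission meant reduction to ≤50% of initial size. New tumor appearance was recorded.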

[6] = biological target: T1, Estrogen receptor (Mus musculus); test: Uterotrophic activity in mice as uterus dry weight (mg)/body weight (g) *100 at 125 ug dose; assay type: functional, tissue-based; how it was run: as §3
[7] = species: Rattus norvegicus; test: Percent progressive DMBA-induced mammary carcinoma tumors in rats at 2 mg dose; assay type: functional; how it was run: as §2
[8] = species: Rattus norvegicus; test: Complete remission (%) of DMBA-induced mammary carcinoma tumors in rats at 0.5 mg dose; assay type: functional; how it was run: as §4
[9] = biological target: T1, Estrogen receptor (Mus musculus); test: Uterotrophic activity in mice as uterus dry weight (mg)/body weight (g) *100 at 5 ug dose; assay type: functional, tissue-based; how it was run: as §3
[10] = biological target: T1, Estrogen receptor (Mus musculus); test: Uterotrophic activity in mice as uterus dry weight (mg)/body weight (g) *100 at 25 ug dose; assay type: functional, tissue-based; how it was run: as §3
[11] = species: Rattus norvegicus; test: Percent progressive DMBA-induced mammary carcinoma tumors in rats at 0.5 mg dose; assay type: functional; how it was run: as §2
[12] = species: Rattus norvegicus; test: Change in body weight of DMBA-induced mammary carcinoma tumor bearing rats at 2 mg dose; assay type: functional
How it was run: (§5)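 DMBA-induced tumor-bearing Sprague-Dawley rats (20 mg DMBA by gavage at 50 days old), randomized when tumor area exceeded 140 mm². Dose per kg was given sc in olive oil, single dose daily Monday to Thursday, double dose Friday. Body weight was measured twice weekly. Read-out was % change in body weight.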

[13] = species: Rattus norvegicus; test: Change in DMBA-induced mammary carcinoma tumor area in rats at 0.5 mg dose; assay type: functional; how it was run: as §1
[14] = species: Rattus norvegicus; test: Partial remission (%) of DMBA-induced mammary carcinoma tumors in rats at 0.5 mg dose; assay type: functional; how it was run: as §4
[15] = species: Rattus norvegicus; test: Percent unchanged DMBA-induced mammary carcinoma tumors in rats at 2 mg dose; assay type: functional; how it was run: as §2
[16] = species: Rattus norvegicus; test: Number of DMBA-induced mammary carcinoma tumors in rats at 0.5 mg dose; assay type: functional; how it was run: as §4
[17] = species: Rattus norvegicus; test: Percent unchanged DMBA-induced mammary carcinoma tumors in rats at 0.5 mg dose; assay type: functional; how it was run: as §2
[18] = species: Rattus norvegicus; test: Formation of new DMBA-induced mammary carcinoma tumors in rats at 0.5 mg dose; assay type: functional; how it was run: as §4
[19] = species: Rattus norvegicus; test: Change in DMBA-induced mammary carcinoma tumor area in rats at 2.0 mg dose; assay type: functional; how it was run: as §1
[20] = biological target: T1, Estrogen receptor (Mus musculus); test: Uterotrophic activity in mice as uterus dry weight (mg)/body weight (g) *100 at 1 ug dose; assay type: functional, tissue-based; how it was run: as §3
[21] = species: Rattus norvegicus; test: Change in body weight of DMBA-induced mammary carcinoma tumor bearing rats at 0.5 mg dose; assay type: functional; how it was run: as §5
[22] = species: Rattus norvegicus; test: Complete remission (%) of DMBA-induced mammary carcinoma tumors in rats at 2 mg dose; assay type: functional; how it was run: as §4
[23] = species: Rattus norvegicus; test: Number of DMBA-induced mammary carcinoma tumors in rats at 2 mg dose; assay type: functional; how it was run: as §4
[24] = biological target: T1, Estrogen receptor (Mus musculus); test: Percentage inhibition of uterotrophic activity at 5 ug dose; assay type: functional
How it was run: (§6)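 Antiuterotrophic test in immature 19-day-old female NMRI mice (n=10), dosed sc on 3 consecutive days with 0.4 µg estrone per animal per day plus compound in olive oil. Uterine dry weight/body weight ×100 was read 24 h after the last dose. Inhibition % = 100 − [(E_S,T − E_V)/(E_S − E_V)]×100.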

[25] = biological target: T1, Estrogen receptor (Mus musculus); test: Percentage inhibition of uterotrophic activity at 125 ug dose; assay type: functional; how it was run: as §6
[26] = biological target: T1, Estrogen receptor (Mus musculus); test: Anti-uterotrophic activity in mice as uterus dry weight (mg)/body weight (g) *100 at 1 ug dose; assay type: functional, tissue-based
How it was run: (§7)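 Immature female NMRI mice, 19 days old, groups of 10, given sc injections on 3 consecutive days. Each injection held 0.4 μg estrone plus the indole dose per animal, in olive oil (50 μL). Killed 24 h after the last injection. Uteri were fixed in Bouin solution, washed, and dried 24 h at 100 °C. Read-out was uterine dry weight (mg)/body weight (g) × 100, mean ± SD.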

[27] = biological target: T1, Estrogen receptor (Mus musculus); test: Percentage inhibition of uterotrophic activity at 25 ug dose; assay type: functional; how it was run: as §6
[28] = biological target: T1, Estrogen receptor (Mus musculus); test: Anti-uterotrophic activity in mice as uterus dry weight (mg)/body weight (g) *100 at 25 ug dose; assay type: functional, tissue-based; how it was run: as §7
[29] = biological target: T1, Estrogen receptor (Mus musculus); test: Anti-uterotrophic activity in mice as uterus dry weight (mg)/body weight (g) *100 at 5 ug dose; assay type: functional, tissue-based; how it was run: as §7
[30] = biological target: T1, Estrogen receptor (Mus musculus); test: Anti-uterotrophic activity in mice as uterus dry weight (mg)/body weight (g) *100 at 125 ug dose; assay type: functional, tissue-based; how it was run: as §7

SMILES: CCCc1c(-c2ccc(O)cc2)n(CCC)c2ccc(O)cc12
- RBA [1]: 1.7

SMILES: CCn1c(-c2ccc(O)cc2)c(C)c2cccc(O)c21
- RBA [1]: 0.02

SMILES: CCn1c(-c2cccc(O)c2)c(C)c2ccc(O)cc21
- RBA [1]: 3

SMILES: CCCCn1c(-c2ccc(O)cc2)cc2ccc(O)cc21
- RBA [1]: 4.3

SMILES: Cc1c(-c2ccc(O)cc2)n(C)c2ccc(O)cc12
- RBA [1]: 4.6

SMILES: CCn1c(-c2ccc(O)cc2)c(C)c2ccc(O)cc21
- RBA [1]: 33

SMILES: Cn1c(-c2ccc(O)cc2)cc2ccc(O)cc21
- RBA [1]: 3.8

SMILES: CCCn1c(-c2ccc(O)cc2)c(C)c2cc(O)ccc21
- RBA [1]: 16

SMILES: CCn1c(-c2ccc(OC(C)=O)cc2)c(C)c2ccc(OC(C)=O)cc21
- Change of tumor area [2]: -100%
- Partial remission [3]: 23%
- Uterotrophic effect [4]: 20.8
- New tumors [5]: 6
- Uterotrophic effect [6]: 42.4
- Progressed tumors [7]: 5%
- Complete remission [8]: 65%
- Uterotrophic effect [9]: 41.5
- Uterotrophic effect [10]: 44.8
- Progressed tumors [11]: 9%
- Change of body weight [12]: -13%
- Change of tumor area [13]: -74%
- Partial remission [14]: 11%
- Static tumors [15]: 2%
- No. of tumors [16]: 40
- Static tumors [17]: 15%
- New tumors [18]: 6
- Change of tumor area [19]: -96%
- Uterotrophic effect [20]: 31.6
- Change of body weight [21]: -15%
- Complete remission [22]: 70%
- No. of tumors [23]: 34

SMILES: Cc1c(-c2ccc(O)cc2)n(C(C)C)c2ccc(O)cc12
- RBA [1]: 3.5

SMILES: Cc1c(-c2cccc(O)c2)n(C)c2ccc(O)cc12
- RBA [1]: 0.6

SMILES: CCCn1c(-c2ccc(O)cc2)c(C)c2ccc(O)cc21
- RBA [1]: 13

SMILES: CCCn1c(-c2ccc(O)cc2)cc2ccc(O)cc21
- RBA [1]: 8.5

SMILES: CCc1c(-c2ccc(O)cc2)n(C)c2cc(O)ccc12
- RBA [1]: 5.9

SMILES: CCCn1c(-c2cccc(O)c2)c(C)c2ccc(O)cc21
- RBA [1]: 3.5

SMILES: CCn1c(-c2ccc(O)cc2)c(C)c2cc(O)ccc21
- RBA [1]: 9.5

SMILES: CCCn1c(-c2ccc(O)cc2)cc2cc(O)ccc21
- RBA [1]: 18

SMILES: Cn1c(-c2ccc(O)cc2)cc2cc(O)ccc21
- RBA [1]: 0.8

SMILES: Cc1c(-c2ccc(O)cc2)[nH]c2cc(O)ccc12
- RBA [1]: 0.06

SMILES: CCn1c(-c2cccc(OC(C)=O)c2)c(C)c2ccc(OC(C)=O)cc21
- inhibition [24]: 11%
- inhibition [25]: 26%
- Uterotrophic effect [6]: 39.1
- Uterotrophic effect [9]: 17.2
- Uterotrophic effect [10]: 30.2
- Anti-uterotrophic effect [26]: 46.9
- inhibition [27]: 15%
- Anti-uterotrophic effect [28]: 40.6
- Anti-uterotrophic effect [29]: 41.7
- Anti-uterotrophic effect [30]: 37.4
- Uterotrophic effect [20]: 15.2

SMILES: Oc1ccc(-c2cc3ccc(O)cc3[nH]2)cc1
- RBA [1]: 0.01
